Measured values gathered from unrelated publications.
Protocols differ between the studies behind these lines.
Target: Mitogen-activated protein kinase kinase kinase 12 (MAP3K12, Homo sapiens, UniProt Q12852)
Sequence (Q12852 1-859, as in one of the studies): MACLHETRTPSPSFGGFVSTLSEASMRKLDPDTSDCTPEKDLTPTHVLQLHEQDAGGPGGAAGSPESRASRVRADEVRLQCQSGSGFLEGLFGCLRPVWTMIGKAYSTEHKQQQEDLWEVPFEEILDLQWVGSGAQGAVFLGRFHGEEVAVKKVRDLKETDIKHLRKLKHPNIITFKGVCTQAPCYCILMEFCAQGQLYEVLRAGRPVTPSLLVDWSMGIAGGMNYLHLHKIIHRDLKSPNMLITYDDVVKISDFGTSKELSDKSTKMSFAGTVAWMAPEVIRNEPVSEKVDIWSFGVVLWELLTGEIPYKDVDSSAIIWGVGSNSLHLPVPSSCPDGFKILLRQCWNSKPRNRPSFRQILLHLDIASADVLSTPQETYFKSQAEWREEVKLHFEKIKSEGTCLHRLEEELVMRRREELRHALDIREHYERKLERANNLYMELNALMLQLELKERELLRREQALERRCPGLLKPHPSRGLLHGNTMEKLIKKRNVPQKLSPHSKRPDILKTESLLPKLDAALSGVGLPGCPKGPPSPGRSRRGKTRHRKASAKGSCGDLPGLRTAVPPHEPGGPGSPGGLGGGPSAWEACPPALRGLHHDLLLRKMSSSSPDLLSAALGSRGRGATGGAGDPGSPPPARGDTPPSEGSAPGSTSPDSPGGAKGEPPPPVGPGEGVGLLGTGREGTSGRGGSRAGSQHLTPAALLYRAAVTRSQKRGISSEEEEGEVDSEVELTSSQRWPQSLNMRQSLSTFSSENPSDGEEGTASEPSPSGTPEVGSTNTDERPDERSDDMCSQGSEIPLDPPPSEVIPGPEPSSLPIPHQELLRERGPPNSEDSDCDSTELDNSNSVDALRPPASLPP

The remaining binding of `O=C1CCc2cc(Nc3cc(OC4CCOCC4)c([N+](=O)[O-])cc3Cl)ccc2N1` is reported as 100% (cell-free assay, competition with immobilised ligand; 1 µM).
`Cc1cnc(Nc2ccc(C(=O)N3CCC(N4CCCC4)CC3)cc2)nc1-c1cc2ccccc2s1` gave a remaining binding of 8.3% (binding, competition with immobilised ligand; 1 µM).
`CN(C)c1ncc(F)c(-c2cnn3ncccc23)n1` has a remaining binding of 72% (binding; 1 µM).
With `COc1cnc(Nc2cccc(S(N)(=O)=O)c2)nc1N1CCN(c2ccccc2)C(=O)C1` the remaining binding was 82% (binding, competition with immobilised ligand; 1 µM).
The remaining binding of `CNCc1ccccc1-c1csc([C@H](C)Nc2nc(C)nc3cc(OC)c(OC)cc23)c1` is reported as 97% (cell-free assay, competition with immobilised ligand; 1 µM).
With `CC1CCCN1c1nccc(-c2cnn3ncccc23)n1` (centres unmarked) the remaining binding was 100% (binding; 1 µM).
The remaining binding of `O=C(Nc1cnc(Oc2ccc(F)cc2)nc1)N1CCc2ncccc2[C@@H]1c1ccc(F)cc1` is reported as 100% (cell-free assay, competition with immobilised ligand; 1 µM).
For `C[C@@H]1CCN(c2nccc(-c3cnn4ncccc34)n2)C1`, the remaining binding was 75% (binding; 1 µM).
The remaining binding of `O=C(NCCCN1CCOCC1)c1ccc(Nc2nccc(-c3cc4ccccc4s3)n2)cc1` is reported as 54% (binding, competition with immobilised ligand; 1 µM).
For `O=C(NCC1CCOCC1)c1n[nH]cc1NC(=O)c1c(F)cccc1F`, the remaining binding was 85% (binding, competition with immobilised ligand; 1 µM).
The remaining binding of `Nc1ncc2c(n1)-c1c([nH]c3ccc(C#CC4CC4)cc13)CCCC2` is reported as 93% (binding, competition with immobilised ligand; 1 µM).
With `CN([C@@H]1CCc2c(CC(=O)O)c3ccccc3n2C1)S(=O)(=O)c1ccc(F)cc1` the remaining binding was 100% (cell-free assay, competition with immobilised ligand; 1 µM).
With `COc1cnc(Nc2cccc(S(N)(=O)=O)c2)nc1N1CCN(c2ccccc2)CC1` the remaining binding was 72% (binding, competition with immobilised ligand; 1 µM).
The remaining binding of `CN(C)c1nccc(-c2cnc3ncccn23)n1` is reported as 67% (binding; 1 µM).
`C[C@@H]1CN(c2cc(-c3n[nH]c4ccc(OC5(C)CC5)cc34)ncn2)C[C@H](C)O1` has a remaining binding of 82% (cell-free assay, competition with immobilised ligand; 0.1 µM).
`FC(F)(F)Oc1cccc(-c2cnc3ccc(-c4ccncc4)nn23)c1` has a remaining binding of 45% (cell-free assay, competition with immobilised ligand; 5 µM).
The remaining binding of `CN(c1nccc(-c2cnn3ncccc23)n1)C1CC1` is reported as 100% (binding; 1 µM).
With `O=C(NCCCN1CCOCC1)c1ccc(Nc2ncc(Cl)c(-c3ccc(Cl)s3)n2)cc1` the remaining binding was 33% (binding, competition with immobilised ligand; 1 µM).
For `CN(CCCC(F)(F)F)c1nccc(-c2cnn3ncccc23)n1`, the remaining binding was 100% (binding; 1 µM).
`O=C(NS(=O)(=O)c1ccc(NCC2CCOCC2)c([N+](=O)[O-])c1)c1ccc(N2CCN(Cc3ccc(C(F)(F)F)cc3-c3ccc(Cl)cc3)CC2)cc1Oc1cnc2[nH]ccc2c1` gave a remaining binding of 100% (cell-free assay, competition with immobilised ligand; 1 µM).
